CRFBP-R2 agonist = CRF-BP/CRF-R2 complex agonism | HEK293 CRF-R2/CRF-BP, calcium dye fluorescence (FLIPR); percent of saturating CRF peptide response | activation, % at 13.2 µM | 350,000 compounds, 0.46% hits | AID 588473;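 active = activation of at least 50%, plus an integration ratio under a set limit after plate pattern correction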;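 also: plate controls were neutral control wells without compound for no effect and CRF at EC100 for full effect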
CRFR2-BP antag = blocks CRF-induced signaling of the CRF-BP/CRF-R2 complex; 350,000 compounds, 0.59% hits; AID 588475; HEK293 CRF-R2/CRF-BP, CRF-induced calcium fluorescence; inhibition, % at 11.8 µM;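 active = inhibition of the ligand-induced calcium signal above about 50% at the single tested concentration, limit read from the data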
DDE Tn6 FP inh = disrupts Tn6 cyclic peptide binding to fibrin D-Dimer-E complex. P02675. Fibrin DD(E) TRITC-Tn6 fluorescence polarization displacement. inhibition, % at 8.3 µM. 370,000 compounds, 0.21% hits;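 active = inhibition above a per-campaign cutoff: mean of compounds within control limits plus 3 SD, cut at about 15% in these data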;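 also: 0% = median of all compound wells on the plate and 100% = blocking peptide control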
Target sequence (P02675 whole entry, looked up): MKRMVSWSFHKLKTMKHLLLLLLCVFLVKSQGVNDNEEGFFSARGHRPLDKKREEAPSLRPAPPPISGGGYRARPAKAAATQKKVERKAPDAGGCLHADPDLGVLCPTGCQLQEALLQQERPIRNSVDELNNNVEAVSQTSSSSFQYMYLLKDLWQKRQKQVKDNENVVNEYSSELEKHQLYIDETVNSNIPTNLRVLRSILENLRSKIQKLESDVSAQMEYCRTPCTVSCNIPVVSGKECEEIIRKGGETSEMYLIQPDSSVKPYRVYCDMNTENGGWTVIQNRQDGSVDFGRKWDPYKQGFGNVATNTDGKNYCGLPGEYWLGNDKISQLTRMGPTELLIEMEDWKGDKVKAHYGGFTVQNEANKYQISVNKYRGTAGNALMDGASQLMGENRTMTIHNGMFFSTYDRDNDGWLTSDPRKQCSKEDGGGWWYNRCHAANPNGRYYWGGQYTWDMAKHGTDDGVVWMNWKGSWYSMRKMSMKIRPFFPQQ
Tn7 DDE FP = inhibitors of Tn7 peptide binding to human fibrin DD(E) | 370,000 compounds, 0.13% hits | P02675 | FP displacement of FITC-Tn7 peptide from fibrin DD(E); 0% = median of compound wells per plate | inhibition, % at 8.3 µM;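 active = inhibition above the mean of compounds falling within the control limits plus 3 SD of them, cut at about 14% in these data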;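 also: 0% = plate median of compound wells and 100% = 10 µM Aha-Tn7 peptide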
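Assay system: Human fibrin DD(E) protein | Medium: Tris buffer with calcium and detergent, pH 7.8 | Reagent: 0.1 µM fluorescent Tn7 | Compound dosing: Single point at 8.3 µM | Times: 10 min preincubation, 3 h with tracer, room temperature | Detection: Fluorescence polarization of the labelled Tn7 tracer | Controls: Aha-Tn7 high control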
Active calls of the source: *; · = no result given. Most compounds without a hit are left out; they make up all but 1.3% or so of the library.

SMILES	CRFBP-R2 agonist	CRFR2-BP antag	DDE Tn6 FP inh	Tn7 DDE FP
CC(C)CN1C(=O)[C@]2(CC(=O)N(C)C2c2ccccc2)c2cc(-n3cc(CCCC#N)nn3)ccc21 (stereo not given in full)	·	·	-0.9	-6.1
COc1cc(CNc2ccccc2SC)cc(OC)c1OC	-7.2	73.1*	9.8	-9.7
CC1(C)C[C@H](O)[C@@]23C[C@@H](OC2=O)[C@]2(C)C(=CCC4[C@@]5(C)CC[C@H](O)C(C)(C)C5CC[C@]42C)[C@@H]3C1 (stereo not given in full)	73.5*	-43.1	·	·
CC1(C)CC(=O)C(C2C3=C(CC(C)(C)CC3=O)Oc3ccccc32)C(=O)C1 (stereo not given)	-4.4	24.3	-4.0	10.5
Cc1ccc(-c2ccc(/C=N/NC(=O)Cc3nnc(N)s3)o2)cc1Cl	-4.1	-6.1	-11.2	-10.6
COc1ccccc1CCC[C@H](CCS(=O)(=O)C(C)C)CC1CCCCC1	·	·	-0.5	7.0
CN(C)c1ncc(S(=O)(=O)c2ccc(Cl)cc2)c(-c2ccc(Cl)cc2Cl)n1	3.2	56.3*	-5.5	-4.8
O=C(Nc1cccc(F)c1)OCCCN1CCC2(CCC(c3ccccc3)CC2)C1 (stereo not given)	·	·	-4.3	-7.4
COCc1cc(N2CCN(C(=O)OC(C)(C)C)C[C@@H]2C)ccc1N1CCN(Cc2ccccc2)[C@@H](C)C1	·	·	6.7	-6.0
CCOc1ccccc1N1CCN(C(=O)Cc2ccc(S(=O)(=O)N3CCOCC3)s2)CC1	0.4	101.2*	6.8	-1.9
COc1ccc(-c2ccc(/C=N/NC(=O)Cc3nnc(N)s3)o2)cc1Cl	-4.7	54.6*	3.0	2.0
CN(C)/C=N/c1cc(=O)[nH]c(=O)n1CC1CC1	-0.6	0.8	4.0	0.1
COC(=O)[C@]12C[C@H](CC(=O)NCC34CC5CC(CC(C5)C3)C4)C(=O)N(CCC3=CCCCC3)C1=C[C@H](C(C)C)O[C@@H]2C1CC1	·	·	-1.0	-8.1
O=C1C2=C(SCCS2)C(=O)N1CCCO	59.2*	33.9	11.0	9.9
CC(C)C[C@@H]1COc2cc(N3CCSCC3)ccc2S(=O)(=O)N1C	·	·	-0.2	-1.7
CCOC(=O)Cc1csc(NC(=O)CSc2nnc(-c3ccc(NS(=O)(=O)CC)cc3)o2)n1	-1.0	-6.6	-3.3	6.3
Cc1cccc(C(=O)NC(=S)NNC(=O)c2cccs2)c1	269.5*	-75.0	1.2	-4.4
CCCNC(=O)Cn1c(=O)/c(=C\c2ccc(-c3ccc([N+](=O)[O-])cc3)o2)s/c1=C\C(=O)C(C)(C)C	355.8*	-443.2	·	·
O=C(NNc1ncnc2c1cnn2-c1ccc(F)cc1)c1ccco1	-1.6	68.0*	-2.2	-4.9
Cc1c(C(=O)NCc2cccnc2)oc2ccccc12	-0.7	61.9*	-6.1	-1.5
O=C(NCCc1ccccc1)OCc1cn(Cc2ccc(C(F)(F)F)cc2)nn1	·	·	4.0	3.9
CCOc1ccc(N2CC(C(=O)NCc3nnnn3-c3ccc(C)c(C)c3)CC2=O)cc1 (stereo not given)	-0.4	53.5*	-6.9	-1.8
COc1ccc(-n2c(SCC(=O)NCC3CCCO3)nnc2-c2ccncc2)cc1 (stereo not given)	·	·	-3.7	-3.1
CC(C)NC(=O)CN1C(=O)CSc2ccc(S(=O)(=O)N3CCCC3)cc21	4.2	64.3*	7.9	1.6
CCOC(=O)c1sc(-c2ccccc2)cc1NC(=O)Nc1ccccc1	4.4	-13.7	-8.6	-0.5
SMILES	CRFBP-R2 agonist	CRFR2-BP antag	DDE Tn6 FP inh	Tn7 DDE FP
COc1ccc([N+](=O)[O-])cc1NC(=O)C(C)OC(=O)Cc1ccc(OC)c(OC)c1 (stereo not given)	0.2	16.8	-5.6	-1.3
CC(Oc1ccc(Cl)cc1Cl)C(=O)NNC(=O)c1cccnc1 (stereo not given)	-0.5	-12.1	3.5	-3.7
Cc1c(C(=O)OC/C(O)=C(\C#N)c2nc3ccccc3[nH]2)oc2ccc(Br)cc12	0.9	4.8	8.0	0.1
CCN(CC)c1ccc(C(=C2C=CC(=[N+](CC)CC)C=C2)c2ccccc2)cc1	90.5*	-9.5	-10.9	-1.4
Cc1cccc(C(=O)Nc2sc(-c3ccccc3)cc2C(=O)O)c1	-5.2	57.9*	-3.3	-1.6
COC(=O)C/C=C/[C@H](C)[C@@H](NC(=O)C(F)(F)F)c1ccccc1Br	·	·	0.5	0.0
O=C(NCc1ccco1)C1CCCN(S(=O)(=O)c2ccccc2F)C1 (stereo not given)	·	·	-3.4	0.0
C[C@H](NC(=O)[C@@H]1Cc2ccccc2CN1)C(=O)NC1CCCCC1	-0.1	92.7*	-2.4	2.3
COc1cc(CN2CCN(Cc3ccc([N+](=O)[O-])cc3)CC2)c([N+](=O)[O-])cc1OC	-0.4	22.6	-1.4	-0.1
